Compound activity as filed in PubChem BioAssay.
Rpn11 block – inhibitors of human proteasome Rpn11 | inhibition, % at 20 µM | hit rate 0.59% among 360,000 | human 26S proteasome, Ub4-pepOG fluorescence polarization; 20S core pre-blocked with epoxomicin | O00487;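 active means inhibition at 20 µM, scaled to each plate's controls, above about 33%, limit read from the data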
Target sequence (O00487 whole entry, looked up): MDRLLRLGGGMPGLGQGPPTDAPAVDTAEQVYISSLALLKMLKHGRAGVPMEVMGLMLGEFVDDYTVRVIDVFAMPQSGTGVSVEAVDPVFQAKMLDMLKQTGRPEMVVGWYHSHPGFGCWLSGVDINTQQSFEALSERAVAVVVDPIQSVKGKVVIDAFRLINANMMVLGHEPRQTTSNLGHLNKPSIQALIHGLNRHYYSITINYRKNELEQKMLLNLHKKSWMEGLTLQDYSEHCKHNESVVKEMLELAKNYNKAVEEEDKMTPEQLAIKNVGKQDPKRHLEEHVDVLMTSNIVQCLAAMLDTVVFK
Myeloid diff MLP – compounds promoting myeloid differentiation; ER-HoxA9 myeloid progenitors, lysozyme-GFP differentiation, flow cytometry; calls only at 10 µM; hit rate 1% among 360,000;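 active means normalized GFP-positive differentiation at or above the plate's own cutoff, the solvent-only control mean plus 3 SD; inconclusive means no clear call, values can overlap the other calls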;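 further: cells exposed to compound for four days before flow analysis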
CSN inh – inhibitors of human CSN-mediated cullin deneddylation | Q92905 | Purified CSN, SCF-Nedd8-OG deneddylation, fluorescence polarization | inhibition, % at 12.5 µM | hit rate 0.38% among 360,000;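 active means pattern-corrected inhibition above about 35%, with an unprinted fluorescence ratio check between 0.5 and 1.5, limit read from the data, passing the limit was not always enough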
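Detection – fluorescence polarization · System – HEK293T-derived human Csn5 enzyme · Controls – substrate-only high control, full reaction low control · Timing – 90 min, room temperature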
TPT1 inh – C. albicans TPT1 enzyme inhibition; hit rate 0.81% among 300,000; recombinant caTPT1, FP RNA substrate dephosphorylation; inhibition, % at 5 µM;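 active means inhibition above the mean of all tested compounds plus 3 SD, set per screening campaign, cut at about 24% in these data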
HNF4A DNA FP – change in binding of human HNF4 alpha to DNA. HNF4a-FITC DNA binding, fluorescence polarization, 1 h. activity change, % at 10 µM. hit rate 0.3% among 360,000. AID 1224865; in the data active means activity change above about 30%, passing the limit was not always enough
caTPT1 confirm – confirmation of Candida albicans TPT1 inhibitors; recombinant caTPT1, fluorescence polarization, RNase T1 coupled; inhibition, % at 5 µM; hit rate 74% among 2,400; shares compounds with TPT1 inh; AID 2149;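 active means inhibition above the primary screen limit, the mean inhibition of all tested compounds plus 3 SD, cut at about 25% in these data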
RNase T1 inh – RNase T1 inhibition in TPT1 counter-screen; shares compounds with TPT1 inh; RNase T1 cleavage, fluorescence polarization, 1536-well; inhibition, % at 5 µM; hit rate 83% among 2,400; AID 2153;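 active means inhibition above the solvent-only control well mean plus 3 SD, limit set per screening run, cut at about 23% in these data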;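 further: inhibitors block cleavage so intact labeled substrate keeps polarization high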
Target sequence (P00651 whole entry, looked up): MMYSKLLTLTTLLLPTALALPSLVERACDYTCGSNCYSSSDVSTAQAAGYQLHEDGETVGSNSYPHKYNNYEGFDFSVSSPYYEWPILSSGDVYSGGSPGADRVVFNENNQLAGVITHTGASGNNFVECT
Rpn11 confirm – confirmation of human proteasome Rpn11 inhibitors | AID 602318 | hit rate 29% among 1,900 | shares compounds with Rpn11 block | purified human 26S proteasome, Ub4-pepOG fluorescence polarization; proteasome pretreated with epoxomicin | inhibition, % at 20 µM
MMP-2 counter-1 – blocks human MMP-2, flagging nonselective RPN11 hits | shares compounds with Rpn11 block | recombinant MMP-2, FRET peptide cleavage fluorescence | inhibition, % at 20 µM | hit rate 4% among 1,900;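 further: human MMP-2 activated beforehand with APMA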
Thrombin FP – blocks bovine thrombin, flagging nonselective RPN11 hits. AID 602333. bovine thrombin cleavage of Ub4-pepOG, fluorescence polarization. inhibition, % at 20 µM. hit rate 13% among 1,900. shares compounds with Rpn11 block;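 active means mean inhibition at least 40% at 20 µM, or signal 3 deviations below plate average, so some actives read negative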
Myeloid diff CP1 – promotes myeloid progenitor differentiation. shares compounds with Myeloid diff MLP. ER-HoxA9 myeloid progenitors, GFP/Mac1 double-positive flow. calls only. hit rate 2% among 2,300;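 active means share of green or green-and-red cells above 9 and 9% in run 1 or 4 and 3% in run 2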
GFP autofluor – counter-screen for myeloid differentiation promoters: compound fluorescence. shares compounds with Myeloid diff MLP. ER-HoxA9 myeloid progenitors, no estrogen, GFP autofluorescence flow cytometry; vehicle wells 0%, positive control 100%. fluorescence response, % (concentration not given with the values). hit rate 7.4% among 2,300. AID 651707;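 active means over 5% cells positive for green fluorescent reporter, or over 2% positive for both it and APC stain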
CSN deneddyl val – validation of inhibitors of human CSN-mediated cullin deneddylation | shares compounds with CSN inh | Csn5 deneddylation of SCF-Nedd8OG, fluorescence polarization, 90 min | inhibition, % at 16.6 µM | hit rate 62% among 540 | AID 720654; in the data active means inhibition above about 50%
MMP-2 counter-2 – counter-screen for CSN deneddylation inhibitors: human MMP-2 inhibition | shares compounds with CSN inh | recombinant MMP-2, FRET substrate fluorescence, 60 min | inhibition, % at 16.6 µM | hit rate 33% among 540 | AID 720655;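 active means corrected plate-normalized z-score of 5 or more, or -5 or less, or inhibition of 15% or more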
Thrombin counter – blocks bovine thrombin in a CSN deneddylation counter-screen; shares compounds with CSN inh; bovine thrombin cleavage of Ub4-pepOG, fluorescence polarization; hit rate 49% among 540; inhibition, % at 16.6 µM;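 active means inhibition at or above a set limit, with a fluorescence interference ratio between 0.5 and a set maximum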
Hits are given with their value; i = inactive; ? = inconclusive; nt = no result shown; + = active, no number. Shown are actives, neighbours in structure and some others; about 2.3% of the full set was active somewhere. Unless noted, no stated cut-off is given here; in the data, active means inhibition above about 40%; inactive means the rest.

SMILES	Rpn11 block	Myeloid diff MLP	CSN inh	TPT1 inh	HNF4A DNA FP	caTPT1 confirm	RNase T1 inh	Rpn11 confirm	MMP-2 counter-1	Thrombin FP	CSN deneddyl val	MMP-2 counter-2	Thrombin counter	others
COc1ccc(NC(=O)c2cccc(Oc3ccc([N+](=O)[O-])cc3Cl)c2)cc1	i	i	i	i	i	nt	nt	nt	nt	nt	nt	nt	nt
COc1cc(OC)cc(C(=O)NCC(=O)N2CC=C(c3ccccc3)CC2)c1	i	?	i	nt	i	nt	nt	nt	nt	nt	nt	nt	nt
CCCN1CCc2c(sc(NC(=O)c3ccc(S(=O)(=O)N(C)c4ccccc4)cc3)c2C(=O)NC)C1	nt	+	42	104	67	110	118	nt	nt	nt	179	i	i	Myeloid diff CP1=i;GFP autofluor=i
O=C1/C(=C\c2ccc(O)c(O)c2)N=C2CCCCCN12	nt	i	38	27	i	45	47	nt	nt	nt	69	i	45
COc1cc(/C=C2\SC(=S)N(C(C(=O)O)c3ccccc3)C2=O)ccc1O (stereo not drawn)	81	i	39	27	i	28	41	56	i	73	73	i	61
COC(=O)c1c(NC(=O)c2ccco2)sc2c1CCN(C(C)C)C2	i	i	i	i	i	nt	nt	nt	nt	nt	nt	nt	nt
COc1ccc(CNC(=O)COC(=O)CCn2c(C)csc2=O)cc1OC	i	i	i	i	i	nt	nt	nt	nt	nt	nt	nt	nt
COC(=O)[C@@]1(Cc2ccc(F)cc2)[C@H]2c3cc(C(=O)N(C)C)n(Cc4ccc(C)c(F)c4F)c3C[C@H]2CN1C(=O)c1ccccc1	nt	i	i	nt	i	nt	nt	nt	nt	nt	nt	nt	nt
COc1cc(/C=C2/SC(=S)N(Cc3ccccc3)C2=O)ccc1O	nt	+	57	24	69	37	46	nt	nt	nt	58	i	i
COC(C[C@@H]1O[C@H]1[C@@H](O)COCc1ccccc1)OC	i	i	i	nt	i	nt	nt	nt	nt	nt	nt	nt	nt
O=C1NC(=Nc2ccccc2)S/C1=C\C=C\c1ccco1	58	i	74	24	i	i	34	i	52	i	80	i	i
c1ccc(OCCSc2nnc3sc4ccccc4n23)cc1	i	i	i	i	i	nt	nt	nt	nt	nt	nt	nt	nt	Myeloid diff CP1=i;GFP autofluor=i
O=C(NCC(=O)N1CC=C(c2ccccc2)CC1)c1ccc(OC(F)F)cc1	i	i	i	nt	i	nt	nt	nt	nt	nt	nt	nt	nt	Myeloid diff CP1=i;GFP autofluor=i
Cc1occc1C(=O)/C(C#N)=C/c1ccc(O)c(Br)c1	143	i	40	113	i	169	161	116	i	101	i	i	57
CCOc1cc(/C=C2\SC(=S)N(C(C(=O)O)c3ccccc3)C2=O)ccc1O (stereo not drawn)	112	i	41	45	i	48	61	63	i	72	81	i	55
COc1cc(NC(=O)c2c(Cl)cnn2C)c(OC)cc1Cl	i	i	i	i	i	nt	nt	nt	nt	nt	nt	nt	nt
